Data reported in ChEMBL document CHEMBL1142148, “Antibiotic susceptibility profile of bifidobacteria as affected by oxgall, acid, and hydrogen peroxide stress” (2007).
Values after ≈ are worked out from the molar mass of the structure shown.

Tests used:
Bifidobacterium longum [1] = assay: Antimicrobial activity against 90 mins hydrogen peroxide-stressed Bifidobacterium longum ATCC 15708 after 18 hrs; type: functional
In short: (§1)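 Stress applied for 90 min at 37°C under anaerobic conditions, using MRS (initial pH 6.5) containing H2O2 at each strain's own inhibitory concentration. The H2O2 level was set beforehand by microplate tolerance testing. Challenged cells were regrown in MRS for 24 h (footnote: 18 h) before MIC testing by broth microdilution. Median of four repetitions.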

[2] = Antimicrobial activity against 90 mins oxgall-stressed Bifidobacterium infantis ATCC 15697 after 18 hrs; type: functional, Bifidobacterium longum subsp. infantis; conditions: Bifidobacterium longum
In short: (§2)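 Cells pelleted from mid-log MRS culture and resuspended in MRS (initial pH 6.5) with 0.3% (wt/vol) oxgall for 90 min anaerobically at 37°C. They were then regrown in MRS pH 6.5 for 24 h (footnote: 18 h) anaerobically and tested for MIC by the same broth microdilution assay. Median of four repetitions.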

Bifidobacterium animalis [3] = assay: Antimicrobial activity against 60 min 1 M HCl-stressed Bifidobacterium animalis ATCC 27536 after 18 hrs; type: functional
In short: (§3)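 Mid-log MRS culture pelleted and resuspended in MRS broth brought to pH 2.0 with 1 M HCl, held anaerobically at 37°C for 60 min, then subcultured in MRS (pH 6.5) for 24 h anaerobically before MIC testing by broth microdilution (as for unstressed cells). Table footnote gives 18 h anaerobic regrowth after the stress. MIC is the median of four repetitions.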

Bifidobacterium longum [4] = assay: Antimicrobial activity against Bifidobacterium longum P/N 601377; type: functional
In short: (§4)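 Broth microdilution in MRS plus 0.05% L-cysteine-HCl. Mid-log culture adjusted to OD650 0.1, giving about 2.5 × 10^4 to 5.0 × 10^4 CFU/well, then added to twofold serial dilutions of agent. Plates incubated anaerobically at 37°C for 18 h and read at OD650. MIC is the lowest concentration matching the uninoculated blank OD, taken as the median of four repeats.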

Bifidobacterium breve [5] = assay: Antimicrobial activity against 90 mins hydrogen peroxide-stressed Bifidobacterium breve ATCC 15700 after 18 hrs; type: functional; in short: as §1
Bifidobacterium animalis [6] = assay: Antimicrobial activity against 90 mins oxgall-stressed Bifidobacterium animalis ATCC 27536 after 18 hrs; type: functional; in short: as §2
[7] = tested on: Bifidobacterium thermophilum; assay: Antimicrobial activity against 90 mins hydrogen peroxide-stressed Bifidobacterium thermophilum ATCC 25866 after 18 hrs; type: functional; in short: as §1
Bifidobacterium bifidum [8] = assay: Antimicrobial activity against 90 mins oxgall-stressed Bifidobacterium bifidum R0071 after 18 hrs; type: functional; in short: as §2
Bifidobacterium longum [9] = assay: Antimicrobial activity against 60 min 1 M HCl-stressed Bifidobacterium longum R0175 after 18 hrs; type: functional; in short: as §3
Bifidobacterium bifidum [10] = assay: Antimicrobial activity against 90 mins oxgall-stressed Bifidobacterium bifidum ATCC 15696 after 18 hrs; type: functional; in short: as §2
Bifidobacterium bifidum [11] = assay: Antimicrobial activity against 60 min 1 M HCl-stressed Bifidobacterium bifidum R0071 after 18 hrs; type: functional; in short: as §3
[12] = tested on: Bifidobacterium pseudolongum; assay: Antimicrobial activity against 90 mins oxgall-stressed Bifidobacterium pseudolongum ATCC 25562 after 18 hrs; type: functional; in short: as §2
Bifidobacterium breve [13] = assay: Antimicrobial activity against 60 min 1 M HCl-stressed Bifidobacterium breve R0070 after 18 hrs; type: functional; in short: as §3
[14] = tested on: Bifidobacterium thermophilum; assay: Antimicrobial activity against 60 min 1 M HCl-stressed Bifidobacterium thermophilum ATCC 25866 after 18 hrs; type: functional; in short: as §3
Bifidobacterium breve [15] = assay: Antimicrobial activity against 60 min 1 M HCl-stressed Bifidobacterium breve ATCC 15700 after 18 hrs; type: functional; in short: as §3
[16] = Antimicrobial activity against Bifidobacterium infantis ATCC 15697; type: functional, Bifidobacterium longum subsp. infantis; conditions: Bifidobacterium longum; in short: as §4
Bifidobacterium longum [17] = assay: Antimicrobial activity against Bifidobacterium longum ATCC 15707; type: functional; in short: as §4
Bifidobacterium longum [18] = assay: Antimicrobial activity against 90 mins hydrogen peroxide-stressed Bifidobacterium longum P/N 601377 after 18 hrs; type: functional; in short: as §1
Bifidobacterium bifidum [19] = assay: Antimicrobial activity against 90 mins oxgall-stressed Bifidobacterium bifidum BB12 after 18 hrs; type: functional; in short: as §2
Bifidobacterium animalis [20] = assay: Antimicrobial activity against 90 mins hydrogen peroxide-stressed Bifidobacterium animalis ATCC 27536 after 18 hrs; type: functional; in short: as §1
Bifidobacterium longum [21] = assay: Antimicrobial activity against 90 mins hydrogen peroxide-stressed Bifidobacterium longum ATCC 15707 after 18 hrs; type: functional; in short: as §1
Bifidobacterium breve [22] = assay: Antimicrobial activity against 90 mins oxgall-stressed Bifidobacterium breve R0070 after 18 hrs; type: functional; in short: as §2
[23] = tested on: Bifidobacterium pseudolongum; assay: Antimicrobial activity against 60 min 1 M HCl-stressed Bifidobacterium pseudolongum ATCC 25562 after 18 hrs; type: functional; in short: as §3
[24] = Antimicrobial activity against 60 min 1 M HCl-stressed Bifidobacterium infantis ATCC 15697 after 18 hrs; type: functional, Bifidobacterium longum subsp. infantis; conditions: Bifidobacterium longum; in short: as §3
Bifidobacterium bifidum [25] = assay: Antimicrobial activity against Bifidobacterium bifidum R0071; type: functional; in short: as §4
Bifidobacterium longum [26] = assay: Antimicrobial activity against Bifidobacterium longum ATCC 15708; type: functional; in short: as §4
[27] = tested on: Bifidobacterium thermophilum; assay: Antimicrobial activity against 90 mins oxgall-stressed Bifidobacterium thermophilum ATCC 25866 after 18 hrs; type: functional; in short: as §2
Bifidobacterium bifidum [28] = assay: Antimicrobial activity against Bifidobacterium bifidum BB12; type: functional; in short: as §4
Bifidobacterium breve [29] = assay: Antimicrobial activity against Bifidobacterium breve ATCC 15700; type: functional; in short: as §4
Bifidobacterium longum [30] = assay: Antimicrobial activity against 90 mins oxgall-stressed Bifidobacterium longum ATCC 15707 after 18 hrs; type: functional; in short: as §2
Bifidobacterium longum [31] = assay: Antimicrobial activity against 90 mins oxgall-stressed Bifidobacterium longum R0175 after 18 hrs; type: functional; in short: as §2
Bifidobacterium breve [32] = assay: Antimicrobial activity against Bifidobacterium breve R0070; type: functional; in short: as §4
[33] = tested on: Bifidobacterium thermophilum; assay: Antimicrobial activity against Bifidobacterium thermophilum ATCC 25866; type: functional; in short: as §4
Bifidobacterium bifidum [34] = assay: Antimicrobial activity against 90 mins hydrogen peroxide-stressed Bifidobacterium bifidum BB12 after 18 hrs; type: functional; in short: as §1
Bifidobacterium longum [35] = assay: Antimicrobial activity against 90 mins oxgall-stressed Bifidobacterium longum ATCC 15708 after 18 hrs; type: functional; in short: as §2
Bifidobacterium breve [36] = assay: Antimicrobial activity against 90 mins hydrogen peroxide-stressed Bifidobacterium breve R0070 after 18 hrs; type: functional; in short: as §1
Bifidobacterium longum [37] = assay: Antimicrobial activity against 60 min 1 M HCl-stressed Bifidobacterium longum ATCC 15707 after 18 hrs; type: functional; in short: as §3
Bifidobacterium longum [38] = assay: Antimicrobial activity against 60 min 1 M HCl-stressed Bifidobacterium longum P/N 601377 after 18 hrs; type: functional; in short: as §3
Bifidobacterium longum [39] = assay: Antimicrobial activity against 90 mins oxgall-stressed Bifidobacterium longum P/N 601377 after 18 hrs; type: functional; in short: as §2
Bifidobacterium bifidum [40] = assay: Antimicrobial activity against 90 mins hydrogen peroxide-stressed Bifidobacterium bifidum R0071 after 18 hrs; type: functional; in short: as §1
Bifidobacterium animalis [41] = assay: Antimicrobial activity against Bifidobacterium animalis ATCC 27536; type: functional; in short: as §4
Bifidobacterium breve [42] = assay: Antimicrobial activity against 90 mins oxgall-stressed Bifidobacterium breve ATCC 15700 after 18 hrs; type: functional; in short: as §2
Bifidobacterium longum [43] = assay: Antimicrobial activity against Bifidobacterium longum R0175; type: functional; in short: as §4
[44] = tested on: Bifidobacterium pseudolongum; assay: Antimicrobial activity against Bifidobacterium pseudolongum ATCC 25562; type: functional; in short: as §4
Bifidobacterium longum [45] = assay: Antimicrobial activity against 90 mins hydrogen peroxide-stressed Bifidobacterium longum R0175 after 18 hrs; type: functional; in short: as §1
Bifidobacterium bifidum [46] = assay: Antimicrobial activity against 60 min 1 M HCl-stressed Bifidobacterium bifidum BB12 after 18 hrs; type: functional; in short: as §3
Bifidobacterium bifidum [47] = assay: Antimicrobial activity against Bifidobacterium bifidum ATCC 15696; type: functional; in short: as §4

CC1(C)S[C@@H]2[C@H](NC(=O)Cc3ccccc3)C(=O)N2[C@H]1C(=O)O [PENICILLIN G]
MIC (Bifidobacterium longum [1]): 0.98 µg/mL (≈ 2.93 µM)
MIC [2]: 0.98 µg/mL (≈ 2.93 µM)
MIC (Bifidobacterium animalis [3]): 0.98 µg/mL (≈ 2.93 µM)
MIC (Bifidobacterium longum [4]): 0.98 µg/mL (≈ 2.93 µM)
MIC (Bifidobacterium breve [5]): 0.98 µg/mL (≈ 2.93 µM)
MIC (Bifidobacterium animalis [6]): 0.98 µg/mL (≈ 2.93 µM)
MIC [7]: 0.98 µg/mL (≈ 2.93 µM)
MIC (Bifidobacterium bifidum [8]): 0.98 µg/mL (≈ 2.93 µM)
MIC (Bifidobacterium longum [9]): 0.98 µg/mL (≈ 2.93 µM)
MIC (Bifidobacterium bifidum [10]): 0.98 µg/mL (≈ 2.93 µM)
MIC (Bifidobacterium bifidum [11]): 1.9 µg/mL (≈ 5.68 µM)
MIC [12]: 0.98 µg/mL (≈ 2.93 µM)
MIC (Bifidobacterium breve [13]): 1.9 µg/mL (≈ 5.68 µM)
MIC [14]: 0.98 µg/mL (≈ 2.93 µM)
MIC (Bifidobacterium breve [15]): 0.98 µg/mL (≈ 2.93 µM)
MIC [16]: 0.98 µg/mL (≈ 2.93 µM)
MIC (Bifidobacterium longum [17]): 0.98 µg/mL (≈ 2.93 µM)
MIC (Bifidobacterium longum [18]): 0.98 µg/mL (≈ 2.93 µM)
MIC (Bifidobacterium bifidum [19]): 0.98 µg/mL (≈ 2.93 µM)
MIC (Bifidobacterium animalis [20]): 0.98 µg/mL (≈ 2.93 µM)
MIC (Bifidobacterium longum [21]): 0.98 µg/mL (≈ 2.93 µM)
MIC (Bifidobacterium breve [22]): 0.98 µg/mL (≈ 2.93 µM)
MIC [23]: 0.98 µg/mL (≈ 2.93 µM)
MIC [24]: 0.98 µg/mL (≈ 2.93 µM)
MIC (Bifidobacterium bifidum [25]): 3.9 µg/mL (≈ 11.7 µM)
MIC (Bifidobacterium longum [26]): 0.98 µg/mL (≈ 2.93 µM)
MIC [27]: 0.98 µg/mL (≈ 2.93 µM)
MIC (Bifidobacterium bifidum [28]): 0.98 µg/mL (≈ 2.93 µM)
MIC (Bifidobacterium breve [29]): 0.98 µg/mL (≈ 2.93 µM)
MIC (Bifidobacterium longum [30]): 0.98 µg/mL (≈ 2.93 µM)
MIC (Bifidobacterium longum [31]): 0.98 µg/mL (≈ 2.93 µM)
MIC (Bifidobacterium breve [32]): 1.9 µg/mL (≈ 5.68 µM)
MIC [33]: 0.98 µg/mL (≈ 2.93 µM)
MIC (Bifidobacterium bifidum [34]): 0.98 µg/mL (≈ 2.93 µM)
MIC (Bifidobacterium longum [35]): 0.98 µg/mL (≈ 2.93 µM)
MIC (Bifidobacterium breve [36]): 0.98 µg/mL (≈ 2.93 µM)
MIC (Bifidobacterium longum [37]): 0.98 µg/mL (≈ 2.93 µM)
MIC (Bifidobacterium longum [38]): 0.98 µg/mL (≈ 2.93 µM)
MIC (Bifidobacterium longum [39]): 0.98 µg/mL (≈ 2.93 µM)
MIC (Bifidobacterium bifidum [40]): 0.98 µg/mL (≈ 2.93 µM)
MIC (Bifidobacterium animalis [41]): 0.98 µg/mL (≈ 2.93 µM)
MIC (Bifidobacterium breve [42]): 0.98 µg/mL (≈ 2.93 µM)
MIC (Bifidobacterium longum [43]): 3.9 µg/mL (≈ 11.7 µM)
MIC [44]: 0.98 µg/mL (≈ 2.93 µM)
MIC (Bifidobacterium longum [45]): 0.98 µg/mL (≈ 2.93 µM)
MIC (Bifidobacterium bifidum [46]): 0.98 µg/mL (≈ 2.93 µM)
MIC (Bifidobacterium bifidum [47]): 0.98 µg/mL (≈ 2.93 µM)
